ChEMBL document CHEMBL1152629, “Discovery and structure-activity relationship analysis of Staphylococcus aureus sortase A inhibitors” (Bioorg Med Chem, 2009)
≈ marks a conversion by molar mass, not a printed value. Calls of active or inactive are those of the source. No cut-off for these calls is given here.

Key:
[1] = Inhibition of Staphylococcus aureus sortase A deltaN59 mutant assessed as Dap(Dnp) hydrolysis by FRET assay
[2] = Inhibition of Bacillus anthracis sortase A by FRET assay
Procedure, shortened: (§1)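 B. anthracis SrtA (1.5–15 µM final) preincubated 1 h at 25 °C with compound (0.08–400 µM final, Me2SO) in 20 mM HEPES, 5 mM CaCl2, pH 7.5. Reaction started with 100 µM Abz-LPETG-Dap(Dnp) substrate. Fluorescence read at ex 335/em 420 nm. IC50 from fit of initial velocities, three independent data sets, Hill equation.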

[3] = Inhibition of Bacillus anthracis sortase A by FRET-based enzyme kinetics assay; details: read-out: Ki(app); procedure, shortened: as §1
[4] = Inhibition of Staphylococcus aureus sortase A deltaN59 mutant assessed as Dap(Dnp) hydrolysis by FRET assay based enzyme kinetics assay; details: read-out: Ki(app)
Staphylococcus aureus [5] = assay: Antimicrobial activity against Staphylococcus aureus Newman by microtiter broth dilution method; type: functional
Procedure, shortened: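 S. aureus Newman overnight culture diluted to OD600 0.01, incubated at 37 °C, diluted to OD600 0.005; compound added at final 0.1–100 µM. OD600 followed during overnight growth at 37 °C in plate reader. Growth percentage relative to no-inhibitor cultures and to 10 µg/mL erythromycin. Triplicate.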

Staphylococcus aureus [6] = test system: Staphylococcus aureus

Row | SMILES | IC50 [1] [µM] | other results
1 | O=c1c(OCc2ccccc2)c(O)cnn1-c1ccccc1 | > 50 | IC50 [2]: > 50 µM
2 | CC1=NN(c2ccccc2)C(=S)/C1=C/Nc1ccc(I)cc1 | 42 | 
3 | O=c1c(Cl)c(Cl)cnn1C1CCCCC1 | > 50 | IC50 [2]: 14 µM
4 | CCSc1c(S)cnn(-c2ccccc2)c1=O |  | Ki [3]: 0.3 µM; Ki [4]: 1.4 µM; Activity (Staphylococcus aureus [5]): inactive
5 | O=c1c(Cl)c(Cl)cnn1-c1cc(Cl)cc(Cl)c1 | 61 | 
6 | CC1=NN(c2ccccc2)C(=S)/C1=C/Nc1ccc([N+](=O)[O-])cc1Br | 8.9 | 
7 | COc1c(O)cnn(-c2ccccc2)c1=O | > 50 | IC50 [2]: > 50 µM
8 | CC1=NN(c2ccccc2)C(=S)/C1=C/Nc1ccc([N+](=O)[O-])cc1[N+](=O)[O-] | 6.8 | 
9 | CC1=NN(c2ccccc2)C(=S)/C1=C/Nc1ccc([N+](=O)[O-])cc1O | 9.6 | 
10 | CCOc1cnn(C2CCCCC2)c(=O)c1Cl | > 50 | 
11 | Cc1ccc(N2C(=O)/C(=C/c3cccc([N+](=O)[O-])c3)SC2=S)c(C)c1 | 119 | 
12 | CC1=NN(c2ccccc2)C(=S)/C1=C/Nc1ccc(C)cc1C | 68 | 
13 | CCOc1cnn(-c2ccccc2)c(=O)c1S | 4.4 | 
14 | CCOc1c(Cl)cnn(-c2ccccc2)c1=O | > 50 | 
15 | Cc1ccc(/C=C2\SC(=S)N(c3cccc(Cl)c3)C2=O)cc1[N+](=O)[O-] | > 1000 | 
16 | CC1=NN(c2ccccc2)C(=S)/C1=C/Nc1ccc(Br)cc1 | 39 | Activity (Staphylococcus aureus [5]): inactive
17 | CCOc1c(Cl)cnn(-c2cccc(Br)c2)c1=O | > 50 | 
18 | CCOc1c(S)cnn(-c2ccccc2)c1=O |  | Ki [4]: 0.2 µM
19 | CCOc1c(S)cnn(-c2cccc(F)c2)c1=O | 5.5 | 
20 | CC1=NN(c2ccccc2)C(=S)/C1=C/Nc1ccccc1O | 22 | 
21 | O=C(/C=C/c1ccc([N+](=O)[O-])cc1)c1ccccc1 | 51 | 
22 | Cc1ccc(N2C(=O)/C(=C/c3cc([N+](=O)[O-])cc(Br)c3O)SC2=S)c(C)c1 | 3.7 | Activity (Staphylococcus aureus [6]): 84%; MIC (Staphylococcus aureus [5]): 10 µM (≈ 4.65 µg/mL)

Row | SMILES | IC50 [1] [µM] | other results
23 | O=c1c(Cl)c(Cl)cnn1-c1cccc(F)c1 | > 50 | 
24 | CSc1cnn(-c2ccccc2)c(=O)c1O | > 50 | 
25 | O=c1c(Cl)c(Cl)cnn1-c1ccccc1 | > 50 | 
26 | CCCN1C(=O)/C(=C/c2ccc(-c3ccccc3)o2)SC1=S | 186 | 
27 | CCOc1c(Cl)cnn(C2CCCCC2)c1=O | > 50 | 
28 | CCOc1c(Cl)cnn(-c2ccc([N+](=O)[O-])cc2)c1=O | > 50 | 
29 | CC1=NN(c2ccccc2)C(=S)/C1=C/Nc1ccc(C)c(C)c1 | 52 | 
30 | CCOc1c(Cl)cnn(-c2cccc(F)c2)c1=O | > 50 | 
31 | CN1C(=O)/C(=C/c2ccc(-c3ccccc3)o2)SC1=S | 405 | 
32 | COc1c(Cl)cnn(-c2cccc(C)c2)c1=O | > 50 | 
33 | CC1=NN(c2ccccc2)C(=S)/C1=C/Nc1ccc([N+](=O)[O-])cc1 |  | Activity (Staphylococcus aureus [6]): 58%; MIC (Staphylococcus aureus [5]): > 1000 µM
34 | CC1=NN(c2ccc(Cl)cc2)C(=O)/C1=C/Nc1ccc([N+](=O)[O-])cc1 | 48 | 
35 | Cc1ccc(N2C(=O)/C(=C/c3cc(Br)c(O)c([N+](=O)[O-])c3)SC2=S)c(C)c1 | 35 | 
36 | CSc1cnn(-c2ccccc2)c(=O)c1Cl | > 50 | 
37 | CCN1C(=O)/C(=C/c2ccc(-c3ccccc3[N+](=O)[O-])o2)SC1=S | 104 | 
38 | CCOc1c(Cl)cnn(-c2cc(Cl)cc(Cl)c2)c1=O | > 50 | 
39 | COc1cnn(-c2ccccc2)c(=O)c1S | 9.3 | 
40 | CC(=O)c1ccc(/N=C2\C(=O)NN=C2C)cc1 | 26 | 
41 | CCOc1c(S)cnn(C2CCCCC2)c1=O | 17.9 | 
42 | CCOc1cnn(-c2cccc(F)c2)c(=O)c1S | 5.7 | IC50 [2]: 0.9 µM
43 | CC1=NN(c2ccccc2)C(=S)/C1=C/Nc1cc([N+](=O)[O-])ccc1O | 14 | 
44 | CCOc1c(SS)cnn(-c2ccccc2)c1=O | 1.5 | IC50 [2]: 1.2 µM

Row | SMILES | IC50 [1] [µM] | other results
45 | CCOc1cnn(-c2cccc(F)c2)c(=O)c1Cl | > 50 | 
46 | CCOc1c(S)cnn(-c2ccc([N+](=O)[O-])cc2)c1=O | 30 | 
47 | CCn1ncc(SC)c(O)c1=O | > 50 | 
48 | CC1=NN(c2ccccc2)C(=S)/C1=C/Nc1ccccn1 | 0.76 | IC50 [2]: 1.4 µM; Activity (Staphylococcus aureus [5]): inactive
49 | CCOc1c(S)cnn(-c2cccc(Br)c2)c1=O | > 50 | 
50 | CCOc1cnn(-c2ccc([N+](=O)[O-])cc2)c(=O)c1Cl | 219 | 
51 | CCOc1c(Cl)cnn(-c2cccc(C)c2)c1=O | > 50 | 
52 | CCOc1cnn(-c2cccc(Br)c2)c(=O)c1Cl | > 50 | 
53 | CCOc1c(S)cnn(-c2cc(Cl)cc(Cl)c2)c1=O | 301 | 
54 | Cc1cccc(-n2ncc(Cl)c(Cl)c2=O)c1 | > 50 | 
55 | CC1=NN(c2ccccc2)C(=S)/C1=C/NC1CCCCC1 | 115 | 
56 | CCOc1cnn(-c2cc(Cl)cc(Cl)c2)c(=O)c1S | 166 | IC50 [2]: 5.2 µM
57 | COc1c(Cl)cnn(-c2cc(Cl)cc(Cl)c2)c1=O | > 50 | 
58 | CCOc1cnn(-c2ccccc2)c(=O)c1Cl | 1 | 
59 | CCOc1cnn(-c2cccc(C)c2)c(=O)c1S | 3.1 | Activity (Staphylococcus aureus [5]): inactive
60 | O=c1c(Cl)c(Cl)cnn1-c1ccc([N+](=O)[O-])cc1 | > 50 | 
61 | O=C1/C(=C/c2ccc(-c3ccccc3)o2)SC(=S)N1Cc1ccccc1 | 492 | 
62 | COc1c(Cl)cnn(-c2cccc(Br)c2)c1=O | > 50 | 
63 | CC1=NOC(=O)/C1=N\c1ccc([N+](=O)[O-])cc1 | 17 | 
64 | O=c1c(Cl)c(Cl)cnn1-c1cccc(Br)c1 | > 50 | 
65 | COc1c(S)cnn(-c2cccc(Cl)c2)c1=O | 4.5 | Activity (Staphylococcus aureus [6]): 50%; MIC (Staphylococcus aureus [5]): > 1000 µM
66 | COc1c(Cl)cnn(-c2ccccc2)c1=O | > 50 | 

Row | SMILES | IC50 [1] [µM] | other results
67 | O=C1/C(=C/c2cc([N+](=O)[O-])cc(Br)c2O)SC(=S)N1c1ccc([N+](=O)[O-])cc1 | 12 | 
68 | CC1=NN(c2ccccc2)C(=S)/C1=C/Nc1c(Br)cc(Br)cc1Br |  | Ki [3]: 1.7 µM; Activity (Staphylococcus aureus [5]): inactive
69 | C=CCN1C(=O)/C(=C/c2ccc(-c3ccccc3)o2)SC1=S | 199 | IC50 [2]: 27 µM
70 | CCN1C(=O)/C(=C/c2ccc(-c3cccc(Cl)c3)o2)SC1=S | 109 | 
71 | CC1=NN(c2ccc(Cl)cc2)C(=O)/C1=C/Nc1ccc([N+](=O)[O-])cc1C | 45 | 
72 | CC1=NN(c2ccccc2)C(=S)/C1=C/Nc1ccc(/N=N/c2ccccc2)cc1 | 9 | Activity (Staphylococcus aureus [5]): inactive
73 | CCOc1c(SSC)cnn(-c2ccccc2)c1=O |  | Ki [4]: 0.4 µM
74 | CCOc1c(SSc2ccccn2)cnn(-c2ccccc2)c1=O |  | Ki [4]: 0.03 µM
75 | CCSc1c(O)cnn(-c2ccccc2)c1=O | > 50 | IC50 [2]: > 50 µM
76 | CC1=NN(c2ccccc2)C(=O)/C1=C/Nc1ccc([N+](=O)[O-])cc1 | 56 | Ki [4]: 0.3 µM
77 | CN1C(=O)/C(=C/c2cc([N+](=O)[O-])cc(Br)c2O)SC1=S | 14 | 
78 | CC1=NN(c2ccccc2)C(=S)/C1=C/Nc1ccccc1Cl | 54 | 
79 | CCOc1cnn(-c2cccc(C)c2)c(=O)c1Cl | > 50 | 
80 | CCOc1c(S)cnn(-c2cccc(C)c2)c1=O | 3.3 | 
81 | COc1c(Cl)cnn(-c2cccc(F)c2)c1=O | > 50 | 
82 | CC1=NN(c2ccc(C)cc2)C(=O)/C1=C/Nc1ccc([N+](=O)[O-])cc1 | 62 | 
83 | Cc1cccc(N2C(=O)/C(=C/c3cc([N+](=O)[O-])cc(Br)c3O)SC2=S)c1 | 15 | 
84 | O=C1/C(=C/c2cc([N+](=O)[O-])cc(Br)c2O)SC(=S)N1c1cccc(Cl)c1 | 17 | 
85 | COc1c(Cl)cnn(C2CCCCC2)c1=O | > 50 | 
